# Calls of active or inactive are those of the source. The rule behind the calls is not given here.
# Tests used:
# [1] = Cytotoxicity against human UO31 cells after 48 hrs by SRB assay; type: functional; conditions: UO-31, 48 h
# Procedure, shortened: (§1)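 NCI-60 five-dose mode on the full human tumour line panel. Concentrations ran from 100 to 0.01 µM with 48 h continuous exposure. Growth was estimated by SRB protein staining against untreated controls, and IC50 values were derived from the dose–response.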
# [2] = system: MDA-MB-468; test: Cytotoxicity against human MDA-MB-468 cells after 48 hrs by SRB assay; type: functional; conditions: MDA-MB-468, 48 h
# Procedure, shortened: (§2)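 NCI-60 five-dose screen: cells exposed continuously for 48 h across 100 to 0.01 µM. Growth or viability estimated by sulforhodamine B protein staining, read spectrophotometrically against untreated controls; IC50 taken from the dose-response.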
# [3] = system: HCT-116; test: Cytotoxicity against human HCT116 cells after 48 hrs by SRB assay; type: functional; conditions: HCT-116, 48 h
# Procedure, shortened: (§3)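 NCI-60 five-dose testing, 100 to 0.01 µM, under a 48 h continuous-exposure protocol. Growth estimated by SRB protein assay, read spectrophotometrically against untreated controls; IC50 derived from the dose-response.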
# [4] = system: NCI-H322M; test: Cytotoxicity against human NCI-H322M cells after 48 hrs by SRB assay; type: functional; procedure, shortened: as §2
# [5] = system: KM12; test: Cytotoxicity against human KM12 cells after 48 hrs by SRB assay; type: functional; conditions: KM12, 48 h; procedure, shortened: as §3
# [6] = system: SN12C; test: Cytotoxicity against human SN12C cells after 48 hrs by SRB assay; type: functional; procedure, shortened: as §1
# [7] = system: MDA-MB-435; test: Cell cycle arrest in human MDA-MB-435 cells assessed as accumulation at S phase at 5 uM after 48 hrs by propidium iodide staining-based FACS analysis (reference value: 22.8%); type: functional
# [8] = system: MDA-MB-435; test: Cytotoxicity against human MDA-MB-435 cells assessed as cell growth at 10 uM after 48 hrs by MTT assay relative to untreated control; type: functional; conditions: MDA-MB-435, 48 h, read-out: Activity
# Procedure, shortened: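 Melanoma lines grown at 37 °C in humidified 5% CO2: MDA-MB-435 in DMEM/Ham's F12 1:1 with 10% FCS and antibiotics, SK-MEL-2 in RPMI-1640 with 10% FCS. Cells plated 24 h, then exposed 48 h to 100–0.01 µM (dilutions from fresh 100 µM stock in medium). MTT 0.5 mg/mL added for 4 h, crystals dissolved in EtOH/DMSO 1:1, absorbance read at 540 nm. Mean ± SD of three independent experiments.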
# [9] = Cytotoxicity against human UACC257 cells after 48 hrs by SRB assay; type: functional; conditions: UACC-257, 48 h; procedure, shortened: as §1
# [10] = system: MOLT-4; test: Cytotoxicity against human MOLT4 cells after 48 hrs by SRB assay; type: functional; conditions: MOLT-4, 48 h; procedure, shortened: as §2
# [11] = system: OVCAR-8; test: Cytotoxicity against human OVCAR8 cells after 48 hrs by SRB assay; type: functional; conditions: OVCAR-8, 48 h; procedure, shortened: as §2
# [12] = system: OVCAR-3; test: Cytotoxicity against human OVCAR3 cells after 48 hrs by SRB assay; type: functional; conditions: OVCAR-3, 48 h; procedure, shortened: as §2
# [13] = system: MDA-MB-435; test: Cytotoxicity against human MDA-MB-435 cells at 5 uM after 24 hrs by MTT assay; type: functional
# Procedure, shortened: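 MDA-MB-435 cells in DMEM/Ham's F12 (1:1) with 10% FCS, 37 °C, 5% CO2. Time course at a fixed 5 µM, incubated 8, 16, 24 or 48 h. Viability then read by MTT reduction (0.5 mg/mL, 4 h), formazan dissolved in EtOH/DMSO, absorbance at 540 nm, as percent living cells.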
# [14] = Cytotoxicity against human OVCAR4 cells after 48 hrs by SRB assay; type: functional; conditions: OVCAR-4, 48 h; procedure, shortened: as §2
# [15] = system: MDA-MB-435; test: Induction of apoptosis in human MDA-MB-435 cells assessed as chromatin condensation at 5 uM after 20 hrs by Hoechst 33342 staining-based phase-contrast microscopy; type: functional, cell-based
# [16] = system: DU-145; test: Cytotoxicity against human DU145 cells after 48 hrs by SRB assay; type: functional; conditions: DU-145, 48 h; procedure, shortened: as §3
# [17] = system: MDA-MB-435; test: Induction of apoptosis in human MDA-MB-435 cells assessed as alterations in stress action fibre aggregation at 5 uM after 20 hrs by Hoechst 33342 staining-based […] microscopy; type: functional, cell-based
# Procedure, shortened: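 MDA-MB-435 cells were grown for 24 h, then treated with or without 5 μM compound for 20 h. Cells were fixed for 20 min and permeabilised with 0.2% Triton X-100 for 4 min at room temperature. Actin was stained with a mouse anti-actin antibody and an Alexa Fluor 568 anti-mouse antibody, each for 1 h at RT. Nuclei were counterstained with Hoechst 33342, and cells were imaged by confocal microscopy.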
# [18] = system: CCRF-CEM; test: Cytotoxicity against human CCRF-CEM cells after 48 hrs by SRB assay; type: functional; procedure, shortened: as §3
# [19] = system: Malme-3M; test: Cytotoxicity against human MALME-3M cells after 48 hrs by SRB assay; type: functional; procedure, shortened: as §3
# [20] = system: HT-29; test: Cytotoxicity against human HT-29 cells after 48 hrs by SRB assay; type: functional; conditions: HT-29, 48 h; procedure, shortened: as §3
# [21] = system: MDA-MB-435; test: Induction of apoptosis in human MDA-MB-435 cells assessed as dispersed and rounded cells at 5 uM after 20 hrs by Hoechst 33342 staining-based phase-contrast microscopy; type: functional, cell-based
# Procedure, shortened: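 MDA-MB-435 human melanoma cells were grown in Ham's F12/DMEM (1:1) with 10% FCS and antibiotics at 37 °C under 5% CO₂. Cells were exposed to 5 μM compound or left untreated. They were imaged by phase-contrast microscopy 20 h after treatment.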
# [22] = Cytotoxicity against human CAL-1 cells assessed as reduction in cell growth at 1 to 10 uM after 48 hrs by MTT assay relative to untreated control; type: functional; design: scale not given: the % may be the effect or the level left
# Procedure, shortened: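 CAL1 melanoma cells grown in DMEM with 2 mM L-glutamine and 10% FCS at 37 °C, 5% CO2. Seeded at 10^4 cells/well, grown 24 h, then treated 48 h across 100–0.01 μM (compounds dissolved in medium). Read-out: 0.5 mg mL⁻¹ MTT for 4 h, crystals dissolved in EtOH/DMSO 1:1, absorbance at 540 nm.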
# [23] = read-out: LC50 (the source's name)
smiles,measurement,setting,value
C[C@@H]1NC(c2ccc(Br)cc2)=Nc2nc3ccccn3c2C1=O,GI50,[1],8.11 µM
same,TGI,[1],> 100 µM
same,CC50,[1]; [23],> 100 µM
same,GI50,[2],1.98 µM
same,TGI,[2],5.12 µM
same,CC50,[2]; [23],> 100 µM
same,GI50,[3],4.04 µM
same,TGI,[3],> 100 µM
same,CC50,[3]; [23],> 100 µM
same,GI50,[4],23.6 µM
same,TGI,[4],> 100 µM
same,CC50,[4]; [23],> 100 µM
same,GI50,[5],3.39 µM
same,TGI,[5],> 100 µM
same,CC50,[5]; [23],> 100 µM
same,GI50,[6],17.6 µM
same,TGI,[6],> 100 µM
same,CC50,[6]; [23],> 100 µM
same,Activity,[7],30.8%
same,growth at 10 µM,[8],-15%
same,GI50,[9],35.2 µM
same,TGI,[9],> 100 µM
same,CC50,[9]; [23],> 100 µM
same,GI50,[10],12.8 µM
same,TGI,[10],> 100 µM
same,CC50,[10]; [23],> 100 µM
same,GI50,[11],17 µM
same,TGI,[11],> 100 µM
same,CC50,[11]; [23],> 100 µM
same,GI50,[12],3.34 µM
same,TGI,[12],17.8 µM
same,CC50,[12]; [23],> 100 µM
same,Activity,[13],10%
same,GI50,[14],17.9 µM
same,TGI,[14],> 100 µM
same,CC50,[14]; [23],> 100 µM
same,Activity,[15],Active
same,GI50,[16],23.2 µM
same,TGI,[16],> 100 µM
same,CC50,[16]; [23],> 100 µM
same,Activity,[17],Active
same,GI50,[18],6.56 µM
same,TGI,[18],> 100 µM
same,CC50,[18]; [23],> 100 µM
same,GI50,[19],15.2 µM
same,TGI,[19],> 100 µM
same,CC50,[19]; [23],> 100 µM
same,GI50,[20],3.73 µM
same,TGI,[20],> 100 µM
same,CC50,[20]; [23],> 100 µM
same,Activity,[21],Active
C[C@@H]1NC(c2ccccc2)=Nc2nc3ccccn3c2C1=O,Activity,[22],20%

# Source: ChEMBL document CHEMBL3124806, “Imidazopyridine-fused [1,3]-diazepinones: synthesis and antiproliferative activity” (Eur J Med Chem, 2014)
